Laboratory results taken from ChEMBL document CHEMBL3352608, “Medicinal chemistry optimization of antiplasmodial imidazopyridazine hits from high throughput screening of a softfocus kinase library: part 2” (J Med Chem, 2014).
In brackets after ≈: the same amount, converted by molar mass.

Columns and labels:
Liver = assay: Metabolic stability in mouse liver microsomes assessed as compound remaining after 30 mins; type: ADME; details: 0.5 h
In short: (§1)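 One-point microsomal stability test: compound incubated 30 min with human, rat or mouse liver microsomes; percentage of parent remaining measured.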

[1] = Aqueous solubility of the compound at pH 2; type: physicochemical; details: buffer
Liver microsome [2] = assay: Metabolic stability in rat liver microsomes assessed as compound remaining after 30 mins; type: ADME; details: 0.5 h; in short: as §1
[3] = Aqueous solubility of the compound at pH 6.5; type: physicochemical; details: buffer
Liver microsome [4] = assay: Metabolic stability in human liver microsomes assessed as compound remaining after 30 mins; type: ADME; details: 0.5 h; in short: as §1
Plasmodium falciparum [5] = assay: Antiplasmodial activity against Plasmodium falciparum K1 by [3H]hypoxanthine incorporation assay; type: functional, organism-based
In short: (§2)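 Modified [3H]-hypoxanthine incorporation assay on P. falciparum asexual cultures, chloroquine and artesunate as references in every run. IC50 values are means of ≥2 independent experiments; individual values mostly within 2-fold (maximum 3-fold).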

Plasmodium falciparum [6] = assay: Antiplasmodial activity against Plasmodium falciparum NF54 by [3H]hypoxanthine incorporation assay; type: functional, organism-based; in short: as §2
CHO = assay: Cytotoxicity against CHO cells; type: cell-based, Cricetulus griseus; details: chinese hamster
[7] = system: CHO cells (Cricetulus griseus); assay: Cytotoxicity against Chinese hamster CHO cells
[8] = system: CHO cells (Cricetulus griseus); assay: Selectivity index, ratio of IC50 for Chinese hamster CHO cells to IC50 for Plasmodium falciparum
[9] = Selectivity index, ratio of IC50 for CHO cells to IC50 for Plasmodium falciparum; type: toxicity, cell-based; details: hamster, read-out: Ratio IC50
[10] = Plasma concentration in mouse infected with Plasmodium berghei ANKA at 50 mg/kg/day, po after 4 hrs by HPLC analysis; type: ADME, organism-based; design: route oral
In short: (§3)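 P. berghei-infected mice dosed orally at 50 mg/kg daily for 4 days; blood sampled 1, 4 and 24 h after the first dose and analysed by HPLC for drug levels.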

[11] = molecular target: Voltage-gated inwardly rectifying potassium channel KCNH2 (Homo sapiens, UniProt Q12809); assay: Inhibition of human ERG channel by patch clamp technique
Plasmodium berghei = assay: Antimalarial activity against Plasmodium berghei ANKA infected in mouse assessed as reduction in parasitemia at 50 mg/kg/day, po qd administered for 4 days relative to control; type: functional; design: Activity: scale not given: the % may be the effect or the level left
In short: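 Mice (n = 3) infected with GFP-transfected P. berghei ANKA; compound in HPMC suspension vehicle given orally once daily at 4, 24, 48 and 72 h after infection. Blood collected day 4 (96 h post-infection); parasitemia by flow cytometry (detection limit 0.1%). Activity = difference in mean % parasitemia between control and treated groups, as % of control.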

[12] = Plasma concentration in mouse infected with Plasmodium berghei ANKA at 50 mg/kg/day, po after 1 hr by HPLC analysis; type: ADME, organism-based; design: route oral; in short: as §3
[13] = Plasma concentration in mouse infected with Plasmodium berghei ANKA at 50 mg/kg/day, po after 24 hrs by HPLC analysis; type: ADME, organism-based; design: route oral; in short: as §3

Chain of Voltage-gated inwardly rectifying potassium channel KCNH2 (Q12809 whole entry): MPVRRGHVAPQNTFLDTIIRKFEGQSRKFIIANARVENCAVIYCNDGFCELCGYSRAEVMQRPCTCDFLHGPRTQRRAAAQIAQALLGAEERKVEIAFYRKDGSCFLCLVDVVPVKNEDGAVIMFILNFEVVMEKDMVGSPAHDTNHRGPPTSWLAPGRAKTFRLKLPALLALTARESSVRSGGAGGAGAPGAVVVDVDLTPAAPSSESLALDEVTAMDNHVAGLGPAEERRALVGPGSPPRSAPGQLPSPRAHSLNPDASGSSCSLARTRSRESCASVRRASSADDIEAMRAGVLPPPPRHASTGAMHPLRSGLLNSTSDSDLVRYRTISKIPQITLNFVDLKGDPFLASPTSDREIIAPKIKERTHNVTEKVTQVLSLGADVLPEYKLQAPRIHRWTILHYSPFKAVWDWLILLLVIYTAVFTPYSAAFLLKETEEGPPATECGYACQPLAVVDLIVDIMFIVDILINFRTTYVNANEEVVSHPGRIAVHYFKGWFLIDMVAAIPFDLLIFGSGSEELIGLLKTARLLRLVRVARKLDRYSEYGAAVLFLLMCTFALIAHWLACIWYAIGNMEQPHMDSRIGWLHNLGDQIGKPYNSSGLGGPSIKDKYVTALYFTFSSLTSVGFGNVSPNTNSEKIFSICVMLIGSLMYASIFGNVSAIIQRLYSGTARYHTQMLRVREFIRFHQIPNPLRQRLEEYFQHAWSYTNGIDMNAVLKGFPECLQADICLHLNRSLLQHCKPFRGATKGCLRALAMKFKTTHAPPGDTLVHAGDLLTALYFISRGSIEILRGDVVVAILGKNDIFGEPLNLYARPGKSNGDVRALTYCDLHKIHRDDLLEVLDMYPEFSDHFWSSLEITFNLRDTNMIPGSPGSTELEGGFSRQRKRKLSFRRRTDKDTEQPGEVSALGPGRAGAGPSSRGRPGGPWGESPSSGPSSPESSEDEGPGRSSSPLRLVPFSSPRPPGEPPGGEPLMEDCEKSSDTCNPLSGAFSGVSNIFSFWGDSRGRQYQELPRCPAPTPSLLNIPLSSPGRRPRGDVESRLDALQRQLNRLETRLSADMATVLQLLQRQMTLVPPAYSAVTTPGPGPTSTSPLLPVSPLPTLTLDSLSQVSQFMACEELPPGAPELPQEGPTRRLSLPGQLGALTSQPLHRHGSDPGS

Stability (Liver)	solubility [1] [µM]	Stability (Liver microsome [2])	solubility [3] [µM]	Stability (Liver microsome [4])	IC50 (Plasmodium falciparum [5]) [nM]	IC50 (Plasmodium falciparum [6]) [nM]	concentration at 4 h [10] [nM]	concentration at 1 h [12] [nM]	concentration at 24 h [13] [nM]	Compound	Activity (CHO)	Activity [7]	selectivity ratio [8]	selectivity ratio [9]	IC50 [11] [nM]	Activity (Plasmodium berghei) [%]	MSD (Plasmodium berghei) [days]
–	< 5	–	< 5	–	–	1050	–	–	–	CS(=O)(=O)c1ccc(-c2cnc3ccc(-c4cncc(C(F)(F)F)c4)nn23)cc1	–	–	–	–	–	–	–
–	174 (≈ 63.6 µg/mL)	–	15 (≈ 5.48 µg/mL)	–	55	69	–	–	–	CS(=O)(=O)c1ccc(-c2cnc3ccc(-c4cncc(N)c4)nn23)cc1	–	–	–	–	–	–	–
–	16 (≈ 6.86 µg/mL)	–	< 5	–	42	58	–	–	–	CS(=O)(=O)c1cccc(-c2ccc3ncc(-c4cncc(S(C)(=O)=O)c4)n3n2)c1	–	–	–	–	–	–	–
–	183 (≈ 78.6 µg/mL)	–	53 (≈ 22.8 µg/mL)	–	473	636	–	–	–	CS(=O)(=O)c1cncc(-c2ccc3ncc(-c4cncc(S(C)(=O)=O)c4)n3n2)c1	–	–	–	–	–	–	–
–	190 (≈ 86.9 µg/mL)	–	8.6 (≈ 3.93 µg/mL)	–	–	2.2	–	–	–	CS(=O)(=O)c1ccc(-c2cnc3ccc(-c4cccc(S(=O)(=O)CCO)c4)nn23)cc1	–	–	–	–	–	–	–
Stable	> 200	Stable	> 200	Stable	2.6	3	< 10	–	< 10	CS(=O)(=O)c1ccc(-c2cnc3ccc(-c4cccc(S(=O)(=O)CCCN)c4)nn23)cc1	Non-toxic	Non-toxic	> 1000	> 1000	> 33000	<40	4
Stable	> 200	Stable	178 (≈ 84.8 µg/mL)	Stable	–	6.5	–	–	–	CS(=O)(=O)c1ccc(-c2cnc3ccc(-c4cccc(C(=O)N5CCC(O)CC5)c4)nn23)cc1	–	–	–	–	–	–	–
Unstable	166 (≈ 82.6 µg/mL)	Unstable	162 (≈ 80.6 µg/mL)	Unstable	8.8	14	–	–	–	CS(=O)(=O)c1cccc(-c2ccc3ncc(-c4ccc(S(=O)(=O)N5CCNCC5)cc4)n3n2)c1	–	–	–	–	–	–	–
Stable	207 (≈ 85.2 µg/mL)	Stable	98 (≈ 40.3 µg/mL)	Stable	–	6.5	–	–	–	C[S+]([O-])c1ccc(-c2cnc3ccc(-c4cccc(S(C)(=O)=O)c4)nn23)cc1 (stereo not given)	–	–	–	–	–	99.7	14
Stable	191 (≈ 88.3 µg/mL)	Stable	177 (≈ 81.9 µg/mL)	Stable	21	18	< 10	–	< 10	CS(=O)(=O)c1cccc(-c2ccc3ncc(-c4ccc(C(=O)N5CCC(O)C5)cc4)n3n2)c1 (stereo not given)	–	–	–	–	> 33000	<40	4
Stable	> 200	Stable	180 (≈ 84.7 µg/mL)	Stable	9.4	11	–	–	–	CS(=O)(=O)c1cccc(-c2ccc3ncc(-c4ccc(S(=O)(=O)CCCN)cc4)n3n2)c1	Non-toxic	Non-toxic	> 1000	> 1000	–	–	–
–	18 (≈ 8.18 µg/mL)	–	< 5	–	31	37	–	–	–	CS(=O)(=O)c1cncc(-c2cnc3ccc(-c4cccc(S(=O)(=O)C5CC5)c4)nn23)c1	–	–	–	–	–	–	–
–	< 5	–	< 5	–	2	3.3	–	–	–	CS(=O)(=O)c1ccc(-c2cnc3ccc(-c4cccc(S(=O)(=O)C5CC5)c4)nn23)cn1	–	–	–	–	–	–	–
–	6.3 (≈ 2.64 µg/mL)	–	< 5	–	1.2	1.5	–	–	–	NC(=O)c1ccc(-c2cnc3ccc(-c4cccc(S(=O)(=O)C5CC5)c4)nn23)cc1	Non-toxic	Non-toxic	> 1000	> 1000	–	–	–
Stable	–	Stable	–	Stable	–	–	–	–	–	CS(=O)(=O)c1cccc(-c2ccc3ncc(-c4ccc(C(=O)N5CCNCC5)cc4)n3n2)c1	–	–	–	–	–	<40	4

The next lines start with the compound.

Compound	Stability (Liver)	solubility [1] [µM]	Stability (Liver microsome [2])	solubility [3] [µM]	Stability (Liver microsome [4])	IC50 (Plasmodium falciparum [5]) [nM]	IC50 (Plasmodium falciparum [6]) [nM]	concentration at 4 h [10] [nM]	concentration at 1 h [12] [nM]	concentration at 24 h [13] [nM]	Activity (CHO)	Activity [7]	selectivity ratio [8]	selectivity ratio [9]	IC50 [11] [nM]	Activity (Plasmodium berghei) [%]	MSD (Plasmodium berghei) [days]
CS(=O)(=O)c1ccc(-c2cnc3ccc(-c4cccc(C(=O)NCCO)c4)nn23)cc1	Unstable	> 200	Unstable	> 100	Unstable	–	–	–	–	–	–	–	–	–	–	–	–
CS(=O)(=O)c1ccc(-c2cnc3ccc(-c4cncc(S(C)(=O)=O)c4)nn23)cc1	–	< 5	–	< 5	–	82	96	–	–	–	–	–	–	–	–	–	–
CS(=O)(=O)c1ccc(-c2cnc3ccc(-c4ccnc(C(F)(F)F)c4)nn23)cc1	–	5.4 (≈ 2.26 µg/mL)	–	< 5	–	26	45	–	–	–	Non-toxic	Non-toxic	> 1000	> 1000	–	–	–
CS(=O)(=O)c1cccc(-c2ccc3ncc(-c4ccc(S(C)(=O)=O)nc4)n3n2)c1	–	< 5	–	< 5	–	9.9	12	–	–	–	–	–	–	–	–	–	–
CS(=O)(=O)c1cccc(-c2ccc3ncc(-c4ccc(N)nc4)n3n2)c1	–	192 (≈ 70.2 µg/mL)	–	< 5	–	19	23	–	–	–	–	–	–	–	–	–	–
CS(=O)(=O)c1cncc(-c2ccc3ncc(-c4ccc(S(C)(=O)=O)nc4)n3n2)c1	–	52 (≈ 22.3 µg/mL)	–	13 (≈ 5.58 µg/mL)	–	610	808	–	–	–	–	–	–	–	–	–	–
CS(=O)(=O)c1cncc(-c2ccc3ncc(-c4ccc(S(=O)(=O)C5CC5)cc4)n3n2)c1	–	< 5	–	< 5	–	484	662	–	–	–	–	–	–	–	–	–	–
C[S+]([O-])c1cccc(-c2ccc3ncc(-c4ccc(S(C)(=O)=O)cc4)n3n2)c1 (stereo not given)	Unstable	188 (≈ 77.4 µg/mL)	Unstable	157 (≈ 64.6 µg/mL)	Unstable	36	39	490	590	–	–	–	–	–	4000	99.8	14
C[S+]([O-])c1cccc(-c2ccc3ncc(-c4ccc(C(N)=O)cc4)n3n2)c1 (stereo not given)	–	112 (≈ 42.2 µg/mL)	–	< 5	–	–	103	–	–	–	–	–	–	–	–	–	–
C[S+]([O-])c1ccc(-c2cnc3ccc(-c4cccc([S+](C)[O-])c4)nn23)cc1 (stereo not given)	Unstable	205 (≈ 81.1 µg/mL)	Unstable	192 (≈ 75.9 µg/mL)	Unstable	30	35	760	2440	–	–	–	–	–	12000	99.8	25
O=S(=O)(c1cccc(-c2ccc3ncc(-c4ccc(-c5nnn[nH]5)cc4)n3n2)c1)C1CC1	–	< 5	–	183 (≈ 81.2 µg/mL)	–	25	43	–	–	–	–	–	–	–	> 33000	<40	4
CS(=O)(=O)c1cccc(-c2ccc3ncc(-c4ccc(C(=O)O)cc4)n3n2)c1	–	–	–	–	–	–	–	–	–	–	Non-toxic	Non-toxic	> 1000	> 1000	–	–	–
